Laboratory results: ChEMBL document CHEMBL3271936, “Biologically oriented organic sulfur chemistry. 14. Antiinflammatory properties of some aryl sulfides, sulfoxides, and sulfones” (J Med Chem, 1976)
Calls of active or inactive are those of the source. The rule behind the calls is not given here.

What was measured:
[1] = system: Rattus norvegicus; assay: Antiinflammatory activity in Holtzman rat assessed as inhibition of carrageenan-induced paw edema at 50 mg/kg, po administered at 0.5 and 2.5 hrs prior to carrageenan-challenge relative to control; format: functional; details: Holtzmann
How it was run: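 Carrageenan paw-edema assay in male or female Holtzman rats (180–190 g), five per group. Compound given orally at 50 mg/kg twice, at 2.5 h and 0.5 h before carrageenan injection into the hind paw. Inhibition of edema is expressed as percent versus controls.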

[2] = system: Rattus norvegicus; assay: Antiinflammatory activity in Holtzman rat assessed as inhibition of UV radiation-induced erythema at 50 mg/kg, po relative to control; format: functional; details: Holtzmann
[3] = system: Mus musculus; assay: Toxicity in mouse assessed as mortality at >= 0.3 g/kg, ip; format: organism-based; details: in vivo, 300 mg/kg
How it was run: (§1)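 Mice dosed intraperitoneally at two dose levels, three animals per compound (rarely two). The approximate lethal range was taken as survival at the lower dose and death at the higher, in g/kg. Dose brackets were 0.1–0.3, 0.3–1.0, and >1.0.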

[4] = system: Rattus norvegicus; assay: Antiinflammatory activity in specific pathogen-free Alderley Park 1 rat assessed as inhibition of adjuvant-induced swelling at 25 mg/kg/day, po treated for 2 days prior to adjuvant-challenge followed by compound administration for 18 days; format: functional, organism-based
How it was run: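 Adjuvant arthritis assay in rats. Oral dosing at 25 mg/kg per day begins 2 days before adjuvant and continues 18 days after it, for 20 days in total.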

[5] = system: Rattus norvegicus; assay: Antiinflammatory activity in Holtzman rat assessed as inhibition of UV radiation-induced erythema at 25 mg/kg, po relative to control; format: functional; details: Holtzmann
[6] = system: Mus musculus; assay: Toxicity in mouse assessed as mortality up to 0.3 g/kg, ip; format: organism-based; details: in vivo, 300 mg/kg; how it was run: as §1
[7] = system: Rattus norvegicus; assay: Antiinflammatory activity in po dosed Holtzman rat assessed as inhibition of UV radiation-induced erythema; format: functional; details: Holtzmann
[8] = system: Mus musculus; assay: Antiinflammatory activity in mouse assessed as inhibition of carrageenan-induced edema at 30 mg/kg relative to control; format: functional
[9] = system: Rattus norvegicus; assay: Antiinflammatory activity in Holtzman rat assessed as inhibition of carrageenan-induced paw edema at 35 mg/kg, po relative to control; format: functional; details: Holtzmann

O=C(O)c1ccccc1S(=O)(=O)c1ccccc1
inhibition in vivo at 50 mg/kg [1]: 15% | inhibition in vivo at 50 mg/kg [2]: 0% | Activity [3]: Toxic

CC(C(=O)O)c1ccccc1Sc1ccccc1 (configuration not stated)
inhibition in vivo at 50 mg/kg [1]: 14% | inhibition in vivo at 50 mg/kg [2]: 33% | Activity [3]: Toxic

O=C(O)Cc1ccccc1Sc1ccccc1
inhibition [4]: inactive | inhibition in vivo at 50 mg/kg [1]: 23% | inhibition in vivo at 50 mg/kg [2]: 51% | Activity [3]: Toxic

O=C(O)c1ccccc1Sc1cccc(C(F)(F)F)c1
inhibition in vivo at 50 mg/kg [1]: 18% | inhibition in vivo at 50 mg/kg [2]: 43% | inhibition in vivo at 25 mg/kg [5]: 0% | Activity [6]: Non-toxic

Cc1cccc(S(=O)(=O)c2ccccc2C(=O)O)c1C
inhibition in vivo at 50 mg/kg [1]: 0% | inhibition in vivo at 50 mg/kg [2]: 27% | Activity [3]: Toxic

CCCCC1C(=O)N(c2ccccc2)N(c2ccccc2)C1=O [PHENYLBUTAZONE]
ED50 [7]: 5 mg/kg | inhibition in vivo at 50 mg/kg [1]: 50%

NCCSSc1ccccc1C(=O)O
inhibition in vivo at 30 mg/kg [8]: 40%

Cc1cccc([S+]([O-])c2ccccc2C(=O)O)c1C (configuration not stated)
inhibition in vivo at 50 mg/kg [1]: 15% | inhibition in vivo at 50 mg/kg [2]: 0%

O=C(O)c1ccccc1S(=O)(=O)c1cccc(C(F)(F)F)c1
inhibition in vivo at 35 mg/kg [9]: 6% | inhibition in vivo at 50 mg/kg [2]: 23% | Activity [3]: Toxic

CC(=O)Oc1ccccc1C(=O)O [ASPIRIN]
inhibition in vivo at 50 mg/kg [1]: < 20% | inhibition in vivo at 50 mg/kg [2]: 50%

Cc1cccc(Sc2ccccc2C(=O)O)c1C
inhibition in vivo at 50 mg/kg [1]: 15% | inhibition in vivo at 50 mg/kg [2]: 26% | Activity [3]: Toxic

O=C(O)c1ccccc1[S+]([O-])c1ccccc1 (configuration not stated)
inhibition in vivo at 50 mg/kg [1]: 19% | inhibition in vivo at 50 mg/kg [2]: 0% | Activity [3]: Toxic

O=C(O)c1ccccc1[S+]([O-])c1cccc(C(F)(F)F)c1 (configuration not stated)
inhibition in vivo at 50 mg/kg [1]: 4% | inhibition in vivo at 50 mg/kg [2]: 2% | Activity [3]: Toxic

CC(C(=O)O)c1ccccc1[S+]([O-])c1ccccc1 (configuration not stated)
inhibition in vivo at 50 mg/kg [1]: 8% | inhibition in vivo at 50 mg/kg [2]: 7%

O=C(O)Cc1ccccc1[S+]([O-])c1ccccc1 (configuration not stated)
inhibition [4]: inactive | inhibition in vivo at 50 mg/kg [1]: 30% | inhibition in vivo at 50 mg/kg [2]: 23% | Activity [3]: Toxic
